SMILES strings stand for the structures. The source made the active and inactive calls. No cut-off for these calls is given here.

The IC50 is the concentration that inhibits the measured activity by half. The ΔTm is the shift of the melting midpoint relative to a reference.

Experiment [1] has as its system SW-620. As to the kind of experiment: Cell cycle arrest in human SW620 cells assessed as accumulation at G1 phase at 5 uM after 48 hrs by propidium iodide staining based flow cytometeric analysis (reference value: 52.7 +/- 0.9%). It is filed as functional. On the technique in general: A flow cytometer gives signals particle by particle.
The subject of experiment [2] is Nucleic Acid. As to the kind of experiment: Binding affinity to calf thymus DNA assessed as increase in CD band at 275 nm wavelength by circular dichroism spectroscopy. The conditions noted are these: Bos taurus. It is filed as nucleic-acid assay. In a few lines: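 CD spectra of ct-DNA (1.0 × 10^-5 mol dm^-3, as phosphate) titrated with compound at 25 °C. Sodium cacodylate buffer pH 7.0, I = 0.05 mol dm^-3, 1 cm quartz cuvette. DNA band (~274–275 nm) and induced bands above 300 nm followed versus r = [compound]/[ct-DNA].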
A general note: Circular dichroism is widely used to follow secondary structure.

The test system of the next experiment is MCF7. As to the kind of experiment: Antiproliferative activity against human MCF7 cells after 72 hrs by MTT assay. It is filed as functional, cell-based. The conditions noted are these: Homo sapiens, MCF7, 72 h. The procedure, abridged: (§1)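 Monolayer cells in DMEM with 10% FBS, 2 mM L-glutamine, penicillin and streptomycin at 37 °C, 5% CO2. Seeded at 3000-6000 cells/well by doubling time on day 0. Five 10-fold dilutions (0.01–100 µM) were added and incubated 72 h. MTT read-out, converted to percentage growth. IC50 by linear regression between bracketing concentrations. Quadruplicate points, three independent experiments, ANOVA/Tukey p<0.05.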
(In general: Formazan colour is commonly taken as a measure of viable cells.)

In experiment [3] the test system is SW-620. As to the kind of experiment: Cell cycle arrest in human SW620 cells assessed as accumulation at G2/M phase at 1 uM after 24 hrs by propidium iodide staining based flow cytometeric analysis (reference value: 22.3 +/- 2.9%). The format is functional.
For a further experiment, the system named is WI-38. Description: Antiproliferative activity against human WI38 cells after 72 hrs by MTT assay. To be noted: Homo sapiens, WI-38, 72 h. The format is cell-based. In a few lines: as §1
The test system of a further experiment is SK-BR-3. As to the kind of experiment: Cytostatic activity against human SKBR3 cells at 1 to 10 uM after 72 hrs by MTT assay. It is filed as functional, cell-based. In a few lines: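 Monolayers in DMEM with 10% FBS, 2 mM L-glutamine, penicillin and streptomycin (37 °C, 5% CO2) were seeded at 3000–6000 cells/well on day 0. Five 10-fold dilutions (0.01–100 µM) were added, followed by 72-h incubation and MTT read-out. Absorbances were converted to percentage growth by the NIH formulae. Each point was run in quadruplicate in three experiments; ANOVA with Tukey test.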

Experiment [4] deals with MIA PaCa-2. Description: Cell cycle arrest in human MIAPaCa2 cells assessed as accumulation at subG1 phase at 10 uM after 48 hrs by propidium iodide staining based flow cytometeric analysis (reference value: 46.8 +/- 0.7%). It is filed as functional.
The subject of experiment [5] is MIA PaCa-2. As to the kind of experiment: Cell cycle arrest in human MIAPaCa2 cells assessed as accumulation at G1 phase at 5 uM after 24 hrs by propidium iodide staining based flow cytometeric analysis (reference value: 51.2 +/- 2.7%). It is filed as functional.
The subject of experiment [6] is MIA PaCa-2. Description: Cell cycle arrest in human MIAPaCa2 cells assessed as accumulation at S phase at 1 uM after 24 hrs by propidium iodide staining based flow cytometeric analysis (reference value: 29.2 +/- 4.2%). It is filed as functional.
For experiment [7], the system named is SW-620. Description: Cell cycle arrest in human SW620 cells assessed as accumulation at S phase at 5 uM after 48 hrs by propidium iodide staining based flow cytometeric analysis (reference value: 31.9 +/- 1%). It is filed as functional.
Experiment [8] has as its system Nucleic Acid. Description: Binding affinity to calf thymus DNA assessed as change in melting temperature at compound to polynucleotide ratio of 0.3 by UV-VIS spectroscopic analysis. To be noted: Bos taurus. It is filed as nucleic-acid assay. In a few lines:
(§2)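 ct-DNA alone or with compound at set r = [compound]/[polynucleotide], in cacodylate buffer pH 7.0, I = 0.05 mol dm^-3. Absorbance at 260 nm followed against temperature, ligand absorbance subtracted, curves normalized. Tm is the transition midpoint, from the first-derivative maximum or by tangent method. ΔTm = Tm(complex) − Tm(free DNA), mean of ≥2 runs, error ±0.5 °C.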

The test system of experiment [9] is SW-620. Description: Antiproliferative activity against human SW620 cells after 72 hrs by MTT assay. The format is functional, cell-based. The conditions noted are these: Homo sapiens, SW-620, 72 h. The procedure, abridged: as §1
Experiment [10] relates to SW-620. As to the kind of experiment: Cell cycle arrest in human SW620 cells assessed as accumulation at G2/M phase at 10 uM after 24 hrs by propidium iodide staining based flow cytometeric analysis (reference value: 22.3 +/- 2.9%). It is filed as functional.
Experiment [11] concerns SW-620. Description: Cell cycle arrest in human SW620 cells assessed as accumulation at G1 phase at 1 uM after 48 hrs by propidium iodide staining based flow cytometeric analysis (reference value: 52.7 +/- 0.9%). The format is functional.
The subject of experiment [12] is SW-620. Description: Cell cycle arrest in human SW620 cells assessed as accumulation at G2/M phase at 10 uM after 48 hrs by propidium iodide staining based flow cytometeric analysis (reference value: 16.1 +/- 0.9%). The format is functional.
Experiment [13] concerns SW-620. As to the kind of experiment: Cell cycle arrest in human SW620 cells assessed as accumulation at S phase at 10 uM after 24 hrs by propidium iodide staining based flow cytometeric analysis (reference value: 48.4 +/- 1.4%). It is filed as functional.
Experiment [14] relates to SW-620. As to the kind of experiment: Cell cycle arrest in human SW620 cells assessed as accumulation at S phase at 1 uM after 48 hrs by propidium iodide staining based flow cytometeric analysis (reference value: 31.9 +/- 1%). It is filed as functional.
Experiment [15] has as its system MIA PaCa-2. As to the kind of experiment: Cell cycle arrest in human MIAPaCa2 cells assessed as accumulation at S phase at 5 uM after 48 hrs by propidium iodide staining based flow cytometeric analysis (reference value: 20.5 +/- 0.2%). The format is functional.
The subject of experiment [16] is MIA PaCa-2. Description: Cell cycle arrest in human MIAPaCa2 cells assessed as accumulation at G1 phase at 10 uM after 24 hrs by propidium iodide staining based flow cytometeric analysis (reference value: 51.2 +/- 2.7%). It is filed as functional.
The test system of experiment [17] is Nucleic Acid. As to the kind of experiment: Binding affinity to calf thymus DNA assessed as change in melting temperature at compound to polynucleotide ratio of 0.5 by UV-VIS spectroscopic analysis. It is filed as nucleic-acid assay. To be noted: Bos taurus. In a few lines:
as §2

In experiment [18] the test system is MIA PaCa-2. As to the kind of experiment: Cell cycle arrest in human MIAPaCa2 cells assessed as accumulation at G2/M phase at 10 uM after 24 hrs by propidium iodide staining based flow cytometeric analysis (reference value: 19.5 +/- 3.9%). It is filed as functional.
The test system of experiment [19] is SW-620. As to the kind of experiment: Cell cycle arrest in human SW620 cells assessed as accumulation at G1 phase at 10 uM after 48 hrs by propidium iodide staining based flow cytometeric analysis (reference value: 52.7 +/- 0.9%). It is filed as functional.
The subject of experiment [20] is Nucleic Acid. As to the kind of experiment: Binding affinity to calf thymus DNA assessed as fluorescence quenching at compound to DNA ratio of < 0.1 by fluorimetric titrations. It is filed as nucleic-acid assay. To be noted: Bos taurus. In a few lines:
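Fluorimetric titration: portions of ct-DNA (sonicated, filtered, concentration as phosphate) added to compound in cacodylate buffer pH 7.0, I = 0.05 mol dm^-3. Emission 350–600 nm, sample absorbance <0.05 at excitation, mostly DNA excess (r < 0.1). Ks and n = [bound compound]/[DNA phosphate] by non-linear least-squares Scatchard fitting.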

Experiment [21] has as its system SW-620. As to the kind of experiment: Cell cycle arrest in human SW620 cells assessed as accumulation at subG1 phase at 10 uM after 48 hrs by propidium iodide staining based flow cytometeric analysis (reference value: 29.1 +/- 1.1%). It is filed as functional. The procedure, abridged:
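Cells seeded at 3 × 10^4 per well and treated 24 h later with 1, 5 or 10 µM for 24 and 48 h. Adherent and floating cells were pooled, washed in PBS and fixed in 70% ethanol. They were then stained with propidium iodide 10 µg/mL plus RNase A 0.2 µg/mL. Flow cytometry counted 10000 events; each point was run in triplicate; significance was taken at p < 0.05.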

Take `Cl.c1cnc2nc3ccc4ccc(C5=NCCN5)cc4n3c2c1`: the Activity is recorded as 90.9% in the experiment with SW-620 [1]; 18.5% in the experiment with SW-620 [3]; 39.3% in the experiment with MIA PaCa-2 [4]; 22.4% with MIA PaCa-2 [5]; 37.4% in the experiment on MIA PaCa-2 [6]; 7.5% in the experiment on SW-620 [7]. Besides, the Activity with SW-620 [10] came to 19.2%; in the experiment on SW-620 [11] it was 35.1%; in the experiment with SW-620 [12], 18.2%; with SW-620 [13] it was 47.3%; in the experiment on SW-620 [14], 45.4%; in the experiment on MIA PaCa-2 [15], 36.8%. In addition, the Activity in the experiment with MIA PaCa-2 [16] worked out at 52.4%; in the experiment with MIA PaCa-2 [18] it was 18.3%; with SW-620 [19], 39.9%; in the experiment with SW-620 [21], 40.6%. Besides, the result in the experiment on Nucleic Acid [2], in the experiment on SK-BR-3 and in the experiment on Nucleic Acid [20] was Active. Besides, the IC50 in the experiment with MCF7 amounted to 6.54 µM; with WI-38 it was 1.77 µM; with SW-620 [9] it was 0.64 µM. In addition, the figures for the ΔTm in the experiment on Nucleic Acid [8] and with Nucleic Acid [17] were 6.4 °C and 8.4 °C, respectively.
